Assay outcomes deposited in PubChem by Sanford-Burnham Center for Chemical Genomics.
STEP block: STEP (human) phosphatase inhibition | P54829 | recombinant STEP, OMFP fluorogenic substrate, fluorescence | inhibition, % at 20 µM | actives 0.25% (n = 360,000) | AID 588621;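 active = inhibition at 20 µM, scaled per plate between control wells, above about 37%, limit read from the data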;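 note: 0% = DMSO with enzyme and substrate and 100% = substrate only without enzyme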
Target sequence (P54829 whole entry, looked up): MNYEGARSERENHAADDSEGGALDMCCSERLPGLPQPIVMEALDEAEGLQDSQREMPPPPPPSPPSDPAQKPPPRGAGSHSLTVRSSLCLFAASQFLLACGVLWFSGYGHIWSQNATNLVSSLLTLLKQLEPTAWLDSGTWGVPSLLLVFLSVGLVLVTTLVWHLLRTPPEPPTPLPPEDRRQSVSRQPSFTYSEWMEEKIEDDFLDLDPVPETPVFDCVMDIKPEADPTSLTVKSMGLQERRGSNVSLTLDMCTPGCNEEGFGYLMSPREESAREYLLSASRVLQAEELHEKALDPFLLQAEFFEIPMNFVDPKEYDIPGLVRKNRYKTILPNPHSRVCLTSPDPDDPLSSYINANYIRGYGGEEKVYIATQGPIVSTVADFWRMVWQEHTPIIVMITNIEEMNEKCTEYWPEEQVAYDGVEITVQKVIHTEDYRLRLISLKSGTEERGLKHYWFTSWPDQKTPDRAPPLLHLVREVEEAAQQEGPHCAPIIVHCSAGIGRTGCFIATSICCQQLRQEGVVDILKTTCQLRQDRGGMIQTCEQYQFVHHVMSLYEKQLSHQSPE
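Measure: Control-normalized % inhibition with plate pattern correction | Test system: STEP phosphatase, cell-free reaction | Medium: pH 6.0 Bis-Tris with DTT and Tween 20 | Technique: Fluorescence, 480/540 nm | Times: Reaction 20 min, ambient temperature | Doses: Single compound dose of 20 µM, 1% DMSO final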
SUMO1 PPI mod: modulators of human SUMO1-mediated protein-protein interactions; SUMO1 binding to a labelled peptide, TR-FRET, 1 h; inhibition, % at 20 µM; actives 0.33% (n = 360,000); AID 602429; in the data active = inhibition above about 37%
DNMT1 block: inhibitors of human DNMT1. P26358. AID 588458. DNMT1 molecular beacon, Hinp1I cleavage, fluorescence. actives 0.83% (n = 360,000). inhibition (reported as % activation of signal), % at 10 µM; in the data active = inhibition above about 50%
LMPTP inh: blocks human LMPTP phosphatase. P24666. recombinant LMPTP-A, OMFP fluorogenic substrate, fluorescence intensity. inhibition, % at 20 µM. AID 651560. actives 0.22% (n = 360,000);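 active = compounds that cut the enzyme signal by at least half of the control window in the single-dose screen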;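 note: plate controls were DMSO wells with enzyme plus substrate for no effect and substrate without enzyme for full effect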
Target sequence (P24666 whole entry, looked up): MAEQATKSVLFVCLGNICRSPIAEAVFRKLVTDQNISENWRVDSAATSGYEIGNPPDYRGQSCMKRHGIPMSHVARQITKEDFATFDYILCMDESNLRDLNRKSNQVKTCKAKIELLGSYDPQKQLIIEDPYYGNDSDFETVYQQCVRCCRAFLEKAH
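Assay system: LMPTP-A phosphatase enzyme | Input: 0.625 nM enzyme | Also added: Fluorogenic phosphatase substrate OMFP at 400 µM final | Compound dosing: One test concentration per compound, 20 µM, with 3% DMSO overall | Schedule: 50 min enzyme reaction at room temperature, protected from light | Signal: Fluorescence intensity | Benchmarks: no-enzyme and uninhibited controls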
Scp1 inh: Scp-1 (human) phosphatase inhibition | actives 0.88% (n = 340,000) | Q9GZU7 | AID 493091 | Recombinant Scp1, phosphopeptide, malachite green phosphate absorbance | inhibition, % at 20 µM;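 active = inhibition above about 50% at 20 µM, limit read from the data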;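 note: plate controls were DMSO wells with enzyme for no effect and wells lacking enzyme for full effect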
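Incubation: 45 min enzyme reaction at room temperature / System: truncated SCP-1 phosphatase (76-261aa) / Reagent: Phospho 17-mer peptide substrate / Buffer or medium: Acidic Tris acetate buffer with magnesium and detergent / Signal: absorbance at 630 nm / Doses: one concentration, 20 µM, with 1.0% DMSO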
Scp1 confirm: Scp-1 (human) inhibition, single-dose confirmed; shares compounds with Scp1 inh; recombinant SCP-1 catalytic domain, phosphate release, malachite green absorbance; inhibition, % at 20 µM; actives 61% (n = 2,500); AID 540281;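 note: plate controls were DMSO with enzyme for no effect and buffer wells lacking enzyme for full effect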
MG interference: counter-screen for Scp-1 inhibitors: colorimetric interference | apparent inhibition (interference), % at 20 µM | 2,500 tested, under 10 active | Colorimetric interference counterscreen, malachite green absorbance 630 nm | shares compounds with Scp1 inh;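 note: compounds added after enzyme reaction finished so only phosphate colour detection is probed; plate controls were DMSO wells with completed Scp-1 reaction for no effect and substrate wells lacking enzyme for full effect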
Scp-1 Tm shift: binds human Scp-1, shifting its melting temperature; shares compounds with Scp1 inh; Recombinant SCP1, Sypro Orange thermal shift Tm; thermal shift relative to vanadate control, % at 40 µM; actives 25% (n = 1,500); AID 540329;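 active = substances whose mean melting-temperature shift, as a percentage of the reference inhibitor's shift, reaches about 5.3%, limit read from the data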;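 note: 0% = Tm of DMSO wells and 100% = Tm with sodium orthovanadate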
DNMT1 interf DR: shows spectral interference in the DNMT1 beacon assay. 200 tested, under 10 active. shares compounds with DNMT1 block. IC50, µM. molecular beacon fluorescence, spectral interference counter-screen. AID 602382; call rule not given here
DNMT1 confirm: confirmation of human DNMT1 inhibitors; shares compounds with DNMT1 block; DNMT1 molecular beacon HinP1I cleavage, fluorescence; inhibition, % at 10 µM; actives 8% (n = 2,300);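 active = average inhibition of at least 30% in the single-concentration confirmation test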
DNMT1 interf: counter-screen for DNMT1 inhibitors: spectral interference | activation (fluorescence interference), % at 10 µM | DNMT1 molecular beacon spectral interference counterscreen, fluorescence 485/520 | shares compounds with DNMT1 block | actives 1% (n = 2,300) | AID 602387;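 active = activation of at least 30% at 10 µM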;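 note: DNMT1 catalytic domain with a HinP1I cleavage step and a FAM/dabcyl DNA beacon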
STEP inh conf: confirmation of human STEP phosphatase inhibitors. recombinant STEP, OMFP fluorogenic substrate, fluorescence. shares compounds with STEP block. inhibition, % at 20 µM. actives 32% (n = 520); call rule not given here;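 note: 0% = enzyme with substrate plus DMSO and 100% = substrate without enzyme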
Numbers without * were called inactive; nt = no result given. Rows were chosen to be rich in hits. Some 1.7% of all compounds tested hit in one or more screens of this group.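 Rule for the calls, unless noted: active = inhibition of at least 30% at 20 µM; inactive = the rest.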

SMILES	STEP block	SUMO1 PPI mod	DNMT1 block	LMPTP inh	Scp1 inh	Scp1 confirm	MG interference	Scp-1 Tm shift	STEP inh conf	others
O=C1NCCN1CCNS(=O)(=O)c1ccc2ccccc2c1	-1.3	-0.6	-1.3	-1.5	-8.0	-1.2	-2.1	nt	nt
Cc1ccc(NC(=O)CCc2c[nH]c3ccccc23)nc1	-1.9	2.2	-1.4	0.5	-1.8	nt	nt	nt	nt
O=C(O)c1cc(NC(=O)c2cccc(N3C(=O)c4ccccc4C3=O)c2)cc(C(=O)O)c1	-1.3	-5.0	1.4	-2.0	-6.7	nt	nt	nt	nt
CCOC(=O)N1CCN(CC(O)COc2ccccc2C(C)C)CC1 (stereo unspecified)	-0.9	-2.0	3.0	0.2	-7.6	nt	nt	nt	nt
Clc1ccc2c(N/N=C/c3ccc(Br)cc3)ccnc2c1	11.4	1.0	66.4*	5.2	-2.7	nt	nt	nt	nt	DNMT1 confirm=3.2;DNMT1 interf=2.0
Cc1cc(C)cc(NC(=O)CSc2nc(=O)n(CCCN3CCOCC3)c3c2CCCC3)c1	-2.5	0.2	1.5	-1.6	-2.7	nt	nt	nt	nt
O=C(N/N=C/C(Br)=C/c1ccccc1)c1ccc([N+](=O)[O-])cc1	87.8*	2.1	57.1*	77.8*	97.3*	84.3*	-12.3	1.8	6.1	DNMT1 confirm=4.9;DNMT1 interf=-0.3
CN(CC(=O)Nc1c(Cl)cccc1Cl)C(=O)c1cccc(-n2cccc2)c1	1.4	17.6	68.5*	10.3	83.5*	48.5*	-26.8	0.9	nt	DNMT1 confirm=-0.6;DNMT1 interf=0.7
CCN1C(=O)[C@H]2[C@@H](c3ccc(C)cc3)N3C(=O)N(c4ccc(OC)cc4)C(=O)[C@@]3(C)[C@H]2C1=O	-4.0	-0.8	3.3	-2.1	-11.2	nt	nt	nt	nt
O=[N+]([O-])c1ccc(O)c(Nc2ncnc3ccccc23)c1	96.7*	-10.1	2.4	90.9*	98.5*	80.7*	-4.6	2.6	36.0*
O=S(=O)(Nc1ccon1)c1ccc(Br)cc1	0.1	2.7	0.5	-1.5	-8.3	nt	nt	nt	nt
Cc1ccc(C(=O)Oc2ccc(C(=O)COC(=O)C3CC(=O)N(Cc4ccco4)C3)cc2)cc1 (stereo unspecified)	4.1	6.2	65.9*	1.7	60.5*	47.8*	-18.3	2.9	nt	DNMT1 confirm=11.9;DNMT1 interf=2.3
CCC(C)[C@H](NC(=O)N1CC(=O)Nc2ccccc21)C(=O)N[C@@H](Cc1c[nH]c2ccccc12)C(=O)O (stereo partly specified)	-3.9	5.8	-1.1	1.5	1.4	nt	nt	nt	nt
CCCC(=O)Nc1ccc(Cl)c(NC(=S)NC(=O)c2cc3ccccc3o2)c1	1.3	0.0	55.7*	-3.0	-0.9	nt	nt	nt	nt	DNMT1 confirm=3.2;DNMT1 interf=4.8
Cc1cc(OCc2nnc(SC(C)C(=O)O)n2Cc2ccccc2)ccc1Cl (stereo unspecified)	-1.4	0.6	-2.1	3.9	-4.5	nt	nt	nt	nt
N#C/C(=C\c1ccc(OCc2ccc(F)cc2)cc1)C(=O)Nc1cccc(C(=O)O)c1	92.5*	25.7	-2.9	31.3	92.6*	74.3*	-4.0	4.8	6.0
Cc1nc2ccc(NC(=O)c3ccccc3)cc2c(=O)n1Cc1ccc(F)cc1	1.4	1.7	-10.2	1.9	nt	nt	nt	nt	nt
CCCCC(=O)Nc1ccc(C(=O)NNC(=O)c2ccc(C)c(Br)c2)cc1	73.6*	26.4	81.2*	78.2*	101.6*	70.6*	-26.9	-12.4	40.2*	DNMT1 confirm=4.5;DNMT1 interf=0.4
O=C(N/N=C/c1ccc(OC(=O)c2cccs2)cc1)c1cccc(F)c1	42.9*	-1.7	63.6*	67.9*	95.1*	77.0*	-15.6	-31.2	27.8*	DNMT1 confirm=-0.7;DNMT1 interf=4.5
O=C(COC(=O)c1ccccc1Nc1ccccc1)NCc1ccco1	-1.4	1.7	-2.2	0.0	-7.2	nt	nt	nt	nt
COc1cccc(Nc2c(Nc3cccc(OC)c3)c(=O)c2=O)c1	97.1*	16.2	66.8*	78.0*	92.2*	68.2*	-10.9	1.9	22.8
COc1cc(/C=C(\CCC(=O)O)c2nc3ccccc3s2)ccc1OCC(=O)Nc1c(Cl)cccc1Cl	49.2*	95.0*	52.3*	44.0	74.9*	51.9*	-16.7	3.4	20.5	DNMT1 interf DR=>99;DNMT1 confirm=70.1*;DNMT1 interf=0.0
Cc1c2cnn(CC(=O)Nc3c(F)c(F)cc(F)c3F)c(=O)c2c(C)n1Cc1ccccc1F	4.9	16.4	91.1*	14.7	69.1*	76.7*	-6.2	7.2*	nt	DNMT1 interf DR=>99;DNMT1 confirm=24.1;DNMT1 interf=-4.0
O=C(N/N=C/C(Br)=C/c1ccccc1)c1ccncc1	-1.8	-28.3	-5.5	-0.4	-11.4	nt	nt	nt	nt
COc1ccccc1/C=C/C=N/n1c(-c2n[nH]c3c2CCC3)n[nH]c1=S	3.0	-6.1	-4.1	0.9	-5.0	nt	nt	nt	nt
SMILES	STEP block	SUMO1 PPI mod	DNMT1 block	LMPTP inh	Scp1 inh	Scp1 confirm	MG interference	Scp-1 Tm shift	STEP inh conf	others
Cc1ccc(Nc2nnc(C)c3ccccc23)c(C)c1	-0.9	-0.7	2.3	0.0	-7.9	nt	nt	nt	nt
Cc1c(CC(=O)O)c(=O)oc2c(C)c(OCc3ccc(F)cc3Cl)ccc12	97.6*	83.8*	-1.3	85.1*	64.5*	67.5*	-19.5	-26.1	62.0*
O=Cc1cn(-c2ccccc2)nc1-c1cc2cc(O)ccc2oc1=O	60.2*	43.7*	3.0	55.2*	63.8*	53.2*	-9.8	3.7	78.6*
COc1nc(OC)nc(N2CCC(NC(=O)C(Cc3cccc(OC)c3OC)NC(C)=O)CC2)n1 (stereo unspecified)	-2.4	-4.4	2.7	-0.6	-7.4	nt	nt	nt	nt
CCc1ccc(N=C2NC(=O)/C(=C/c3ccc(OCC(=O)O)cc3)S2)cc1	41.4*	-10.8	5.4	1.2	74.2*	42.4*	-13.4	-4.8	70.5*
Cc1ccc(NC(=S)N2CCCC2)cc1Cl	1.3	1.0	-0.3	-0.3	-2.2	nt	nt	nt	nt
NC(=O)COc1ccc(/C=N\NC(=O)c2ccc(-c3ccccc3)cc2)cc1	85.0*	0.9	40.8	38.0	86.1*	56.3*	-9.5	-32.5	2.2
COCCNc1nc(NCc2cccc(OC)c2)c2sccc2n1	0.5	-3.1	-0.4	44.2	nt	nt	nt	nt	nt
